Inhibition data for 26 molecules are collected here from ChEMBL document CHEMBL1139610, “Design, synthesis, and biological evaluation of novel 4-hydro-quinoline-3-carboxamide derivatives as an immunomodulator” (2005).

Type in all cases: functional
A short description of assay [1]: In vitro percent inhibition of LPS induced B-cell proliferation at the dose 10 ug/mL. The essentials: (§1)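 Splenocyte single-cell suspension (red cells lysed, 0.16 M NH4Cl-Tris), RPMI-1640 + 10% FBS, 2.5×10^6/mL; LPS 10 µg/mL stimulation with drug at final 1, 10 or 100 µg/mL, triplicate wells; cultured 72 h, 37 °C, [3H]thymidine pulse 0.5 µCi last 16 h, β-counting; %inhibition = (control mean − drug mean)/control mean.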

A short description of assay [2]: In vitro percent inhibition of LPS induced B-cell proliferation at the dose 1 ug/mL. The essentials:
as §1

The nature of assay [3]: In vitro percent inhibition of LPS induced B-cell proliferation at the dose 100 ug/mL. The essentials: as §1
Assay [4] has as its target T1, Tumor necrosis factor (Mus musculus) (UniProt P06804).
T1 sequence (whole entry): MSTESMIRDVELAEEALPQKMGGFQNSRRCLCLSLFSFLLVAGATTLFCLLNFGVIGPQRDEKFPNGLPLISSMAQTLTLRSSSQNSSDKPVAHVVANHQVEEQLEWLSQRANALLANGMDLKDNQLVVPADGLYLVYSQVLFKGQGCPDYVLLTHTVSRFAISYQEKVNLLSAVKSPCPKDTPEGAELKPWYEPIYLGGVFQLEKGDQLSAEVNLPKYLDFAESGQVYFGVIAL
The assay can be described thus: In vitro percent inhibition of tumor necrosis factor, alpha secreted by macrophage at the dose 1 ug/mL. The essentials:
(§2)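 RAW264.7 macrophages in RPMI 1640 with 10% FCS, 2 mM glutamine, gentamycin; seeded 2×10^5/mL, grown ~3 days to confluence at 37 °C, 5% CO2; LPS 10 µg/mL plus drug at final 1, 10 or 100 µg/mL for 24 h; supernatant TNF-α by ELISA; %inhibition = (control mean − drug mean)/control mean.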

The target in assay [5] is T1, Tumor necrosis factor (Mus musculus). The assay can be described thus: In vitro percent inhibition of tumor necrosis factor, alpha secreted by macrophage at the dose 100 ug/mL. The method, boiled down: as §2
Assay [6] in a line: In vitro percent inhibition of ConA induced T-cell proliferation at the dose 100 ug/mL. The method, boiled down: (§3)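 Spleen cells sieved to single-cell suspension, red cells lysed with 0.16 M NH4Cl-Tris, washed, in RPMI-1640 + 10% FBS; seeded at 2.5×10^6/mL, stimulated with ConA 0.5 µg/mL, drug final 1, 10 or 100 µg/mL, triplicates; 72 h at 37 °C, [3H]thymidine 0.5 µCi for final 16 h; cpm counted; %inhibition = (control − drug)/control.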

Assay [7] has as its target T1, Tumor necrosis factor (Mus musculus). The assay can be described thus: In vitro percent inhibition of tumor necrosis factor, alpha secreted by macrophage at the dose 10 ug/mL. The method, boiled down: as §2
Assay [8] in a line: In vitro percent inhibition of ConA induced T-cell proliferation at the dose 10 ug/mL. The essentials:
as §3

Assay [9] can be described thus: In vitro percent inhibition of ConA induced T-cell proliferation at the dose 1 ug/mL. The essentials:
as §3

Consider `CCN(C(=O)c1cnc2c(C)cc(C)cc2c1O)c1ccccc1`, for which the inhibition at 10 µg/mL was found to be 36% in assay [1] and 35.5% in assay [8]. In addition, the results for the inhibition at 1 µg/mL in assay [2] and in [9] were 4.49% and 31.9%, respectively. The inhibition at 100 µg/mL amounted to 87.5% in [3] and 64.2% in assay [6]. Moreover, the results for the inhibition in [4], in [5] and in assay [7] were 46.3%, 47.6% and 29.7%, respectively.

Take `CSc1ccc2c(c1)c(O)c(C(=O)N(C)c1ccccc1)c(=O)n2C`: the inhibition at 10 µg/mL in assay [1] was found to be 30.3%; in assay [8] it was 75.3%. The inhibition at 1 µg/mL is 13.6% in assay [2] and 52% in assay [9]. For the same molecule, the inhibition at 100 µg/mL is 37.8% in assay [3] and 79.6% in assay [6]. The inhibition was 14.7% in assay [4], 29.7% in assay [5] and 11.2% in [7].

Take `CN(C)CC(C)(C)CNC(=O)c1cnc2cc(F)ccc2c1O`: the inhibition at 100 µg/mL in assay [6] amounted to 96.3%. Besides, the inhibition at 10 µg/mL in assay [8] was found to be 37.2%. The inhibition at 1 µg/mL in [9] was determined as 20.8%.

Take `Cc1cc(C)c2ncc(C(=O)N(C)c3ccccc3)c(O)c2c1`: in [6], the inhibition at 100 µg/mL worked out at 47.1%. Besides, in assay [8], the inhibition at 10 µg/mL was 12.9%. Further, in assay [9], the inhibition at 1 µg/mL was determined as 1.84%.

Turning to `Cc1cc(C)c2ncc(C(=O)NCCN(C)C)c(O)c2c1`, the inhibition at 100 µg/mL in [6] is 99.6%. Further, the inhibition at 10 µg/mL in assay [8] is 38.5%. The inhibition at 1 µg/mL in assay [9] was 0.95%.

As to `CN(C(=O)c1cnc2cc(F)ccc2c1O)c1ccccc1`, the inhibition at 10 µg/mL in assay [1] is 12.5%; in assay [8], -21.5%. Further, the inhibition at 1 µg/mL in assay [2] is 4%; in [9] it was -46.8%. Moreover, the inhibition at 100 µg/mL in assay [3] is -127%; in assay [6], 17.1%.

Consider `COc1ccc2c(O)c(C(=O)NCC(C)(C)CN(C)C)cnc2c1`, for which the inhibition at 10 µg/mL is 72.3% in [1] and 29.4% in [8]. The values for the inhibition at 1 µg/mL in [2] and in assay [9] were 48.8% and 32.6%, respectively. Further, the inhibition at 100 µg/mL in assay [3] was found to be 91.6%; in assay [6], 98.5%.

Regarding `Cc1ccc2ncc(C(=O)N(C)c3ccccc3)c(O)c2c1`, in [6], the inhibition at 100 µg/mL is -1.7%. For the same molecule, in assay [8], the inhibition at 10 µg/mL was -20%. Moreover, the inhibition at 1 µg/mL in assay [9] is -59.3%.

On to `COc1ccc2c(O)c(C(=O)NCCN(C)C)cnc2c1`, for which, in [6], the inhibition at 100 µg/mL turned out to be 92.8%. The inhibition at 10 µg/mL in [8] was -15.3%. In [9], the inhibition at 1 µg/mL was -40.7%.

In the case of `CN(C)CC(C)(C)CNC(=O)c1cnc2ccc(F)cc2c1O`, the inhibition at 10 µg/mL in [1] was 17.8%; in assay [8] it was 32.9%. Besides, the inhibition at 1 µg/mL was 21.3% in assay [2] and -30.7% in [9]. Besides, the inhibition at 100 µg/mL was found to be 70.5% in assay [3] and 87.4% in assay [6].

Regarding `CN(C(=O)c1cnc2cc(C(F)(F)F)ccc2c1O)c1ccccc1`, the inhibition at 10 µg/mL in assay [1] was 6.41%; in [8], 4.11%. The inhibition at 1 µg/mL is 39.8% in assay [2] and 54.7% in assay [9]. Also, the inhibition at 100 µg/mL in assay [3] was 64.9%; in assay [6], 93.6%. Also, the results for the inhibition in assay [5] and in [7] were -3.57% and -5.45%, respectively.

In the case of `CN(C)CCNC(=O)c1cnc2ccc([N+](=O)[O-])cc2c1O`, the inhibition at 100 µg/mL in assay [6] was determined as 99.9%. In assay [8], the inhibition at 10 µg/mL is 53.2%. Also, the inhibition at 1 µg/mL in assay [9] came to 41.5%.

As to `O=C(O)c1ccc2ncc(C(=O)Nc3ccccc3)c(O)c2c1`, the inhibition at 10 µg/mL was determined as 80.6% in assay [1] and 57.5% in [8]. The inhibition at 1 µg/mL was found to be 82.5% in [2] and 71.3% in assay [9]. In addition, the inhibition at 100 µg/mL is 48.5% in assay [3] and 39.8% in [6]. The inhibition was determined as 15.2% in [4] and 15.5% in assay [7].

`CN(C)CCNC(=O)c1cnc2ccc(Br)cc2c1O`: in assay [6], the inhibition at 100 µg/mL was 99.7%. In addition, the inhibition at 10 µg/mL in assay [8] came out at 31.6%. Besides, the inhibition at 1 µg/mL in assay [9] was -19.6%.

Regarding `CSc1ccc2ncc(C(=O)NCCN(C)C)c(O)c2c1`, the inhibition at 10 µg/mL is -9.69% in assay [1] and -42.6% in [8]. For the same molecule, the inhibition at 1 µg/mL in assay [2] was -4.33%; in assay [9], -182%. The inhibition at 100 µg/mL was found to be 87.7% in assay [3] and 98.2% in assay [6].

Regarding `O=C(NCCO)c1cnc2cc(Cl)ccc2c1O`, the figures for the inhibition at 10 µg/mL in assay [1] and in assay [8] were 29.1% and 49.8%, respectively. Moreover, the results for the inhibition at 1 µg/mL in assay [2] and in [9] were 21.3% and 42.5%, respectively. The inhibition at 100 µg/mL came out at 53.3% in assay [3] and 93.8% in assay [6]. The inhibition in assay [5] stood at 77.7%; in assay [7], 6.06%.

As to `CN(C(=O)c1cnc2ccccc2c1O)c1ccccc1`, the inhibition at 10 µg/mL in assay [1] is 8.46%; in assay [8] it was 24.9%. Also, the inhibition at 1 µg/mL was 17.7% in assay [2] and -7.55% in [9]. Also, the inhibition at 100 µg/mL was 32.4% in [3] and -9.33% in assay [6]. Besides, the values for the inhibition in assay [4] and in assay [5] were 7.59% and -1.33%, respectively.

For the molecule `O=C(O)c1ccc2ncc(C(=O)Nc3cccc(Cl)c3)c(O)c2c1`, the inhibition at 10 µg/mL was 94.3% in assay [1] and 84.8% in [8]. The values for the inhibition at 1 µg/mL in assay [2] and in assay [9] were 78.5% and 87.6%, respectively. The inhibition at 100 µg/mL came out at 94.7% in assay [3] and 73.4% in assay [6].

Regarding `CN(C)CCNC(=O)c1cnc2cc(F)ccc2c1O`, the inhibition at 100 µg/mL in assay [6] was determined as 87.2%. Also, the inhibition at 10 µg/mL in assay [8] is -9%. For the same molecule, in [9], the inhibition at 1 µg/mL was -24.6%.

For `CN(C)CCNC(=O)c1cnc2ccccc2c1O`, the inhibition at 100 µg/mL in assay [6] was found to be 73.6%. Also, the inhibition at 10 µg/mL in assay [8] is -6.94%. In addition, in assay [9], the inhibition at 1 µg/mL was -14.4%.

As to `CSc1cccc2c(O)c(C(=O)N(C)c3ccccc3)cnc12`, the inhibition at 10 µg/mL in [1] came to 36.5%; in [8] it was 52.4%. In addition, the inhibition at 1 µg/mL was -2.46% in [2] and 11.4% in assay [9]. In addition, the inhibition at 100 µg/mL stood at 71.7% in assay [3] and 81.7% in assay [6]. In addition, the inhibition was 2.08% in assay [4] and -9.52% in [5].

Consider `CN(C)CCNC(=O)c1cnc2cc(Cl)ccc2c1O`, for which, in assay [6], the inhibition at 100 µg/mL stood at 99.9%. Also, the inhibition at 10 µg/mL in assay [8] stood at 33.7%. For the same molecule, the inhibition at 1 µg/mL in [9] came out at 14%.

Regarding `Cc1ccc2ncc(C(=O)NCCN(C)C)c(O)c2c1`, the inhibition at 100 µg/mL in assay [6] is 94.9%. Also, the inhibition at 10 µg/mL in [8] was -11.2%. The inhibition at 1 µg/mL in assay [9] was -27.5%.

On to `CSc1cccc2c(O)c(C(=O)NCCN(C)C)cnc12`, for which the inhibition at 100 µg/mL in assay [6] worked out at 99.9%. Also, the inhibition at 10 µg/mL in assay [8] was 69.1%. In addition, the inhibition at 1 µg/mL in assay [9] stood at 32%.

As for `CSc1ccc2ncc(C(=O)N(C)c3ccccc3)c(O)c2c1`, the figures for the inhibition at 10 µg/mL in assay [1] and in assay [8] were -144% and -155%, respectively. The inhibition at 1 µg/mL in assay [2] was -47%. The inhibition at 100 µg/mL amounted to 65.6% in [3] and 96.3% in [6].

As to `CSc1ccc2c(O)c(C(=O)NCCN(C)C)cnc2c1`, the inhibition at 100 µg/mL in [6] stood at 100%. The inhibition at 10 µg/mL in [8] came to 38.5%. The inhibition at 1 µg/mL in assay [9] was 30.3%.

The term inhibition denotes the drop in the measured response relative to a control, in per cent.
